Reference: ChEMBL document CHEMBL3120133, “Discovery of a potent boronic acid derived inhibitor of the HCV RNA-dependent RNA polymerase” (J Med Chem, 2014)

tested on: not listed separately; assay: Inhibition of C-terminal 6xHis-tagged Hepatitis C virus genotype 1b BK NS5B Cdelta21 RNA dependent RNA polymerase L47Q/F101Y/[…] mutant after 30 mins in presence of [alpha-33P]; parameters: species or system Hepatitis C virus (isolate BK); conditions: not given

Row | Compound | IC50 [nM]
1 | CNC(=O)c1c(-c2ccc(F)cc2)oc2cc(N(Cc3ccc(P(=O)(O)O)cc3)S(C)(=O)=O)c(C3CC3)cc12 | 20
2 | CNC(=O)c1c(-c2ccc(F)cc2)oc2cc(N(CC3CCOB(O)C3)S(C)(=O)=O)c(C3CC3)cc12 (racemic) | 80
3 | CNC(=O)c1c(-c2ccc(F)cc2)oc2cc(N(C[C@@H]3COB(O)C3)S(C)(=O)=O)c(C3CC3)cc12 | 63
4 | CNC(=O)c1c(-c2ccc(F)cc2)oc2cc(N(CCC3OB(O)c4ccccc43)S(C)(=O)=O)c(C3CC3)cc12 (racemic) | 32
5 | CNC(=O)c1c(-c2ccc(F)cc2)oc2cc(N(CC3CCB(O)O3)S(C)(=O)=O)c(C3CC3)cc12 (racemic) | 100
6 | CNC(=O)c1c(-c2ccc(F)cc2)oc2cc(N(CC3CCB(O)OC3)S(C)(=O)=O)c(C3CC3)cc12 (racemic) | 63

tested on: Hepatitis C virus; assay: Antiviral activity against wild type Hepatitis C virus genotype 1b harboring S365T mutant infected in human HuH7 cells assessed as inhibition of viral replication after 72 hrs by Bright-glo luciferase reporter gene assay; format: functional, organism-based, Hepacivirus hominis; conditions: Huh-7, 72 h

Row | Compound | EC50 [nM]
7 | CNC(=O)c1c(-c2ccc(F)cc2)oc2cc(N(C[C@@H]3COB(O)C3)S(C)(=O)=O)c(C3CC3)cc12 | 6.5

tested on: Hepatitis C virus; assay: Antiviral activity against wild type Hepatitis C virus genotype 1a infected in human HuH7 cells assessed as inhibition of viral replication after 48 hrs by luciferase reporter gene assay; format: functional, organism-based, Hepacivirus hominis; conditions: subtype 1a, Huh-7, 48 h
Summary of the method: (§1)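 Replicon-based readout (stable and transient replicon formats) in place of virus infection, with compound present for 2 days before EC50 determination.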

Row | Compound | EC50 [nM]
8 | CNC(=O)c1c(-c2ccc(F)cc2)oc2cc(N(Cc3ccc(P(=O)(O)O)cc3)S(C)(=O)=O)c(C3CC3)cc12 | 2200
9 | CNC(=O)c1c(-c2ccc(F)cc2)oc2cc(N(CC3CCOB(O)C3)S(C)(=O)=O)c(C3CC3)cc12 (racemic) | 9.1
10 | CNC(=O)c1c(-c2ccc(F)cc2)oc2cc(N(C[C@@H]3COB(O)C3)S(C)(=O)=O)c(C3CC3)cc12 | 7.6
11 | CNC(=O)c1c(-c2ccc(F)cc2)oc2cc(N(CCC3OB(O)c4ccccc43)S(C)(=O)=O)c(C3CC3)cc12 (racemic) | 7.4
12 | CNC(=O)c1c(-c2ccc(F)cc2)oc2cc(N(CC3CCB(O)O3)S(C)(=O)=O)c(C3CC3)cc12 (racemic) | 8.8
13 | CNC(=O)c1c(-c2ccc(F)cc2)oc2cc(N(CC3CCB(O)OC3)S(C)(=O)=O)c(C3CC3)cc12 (racemic) | 9.7

tested on: Huh-7; assay: Cytotoxicity in human HuH7 cells assessed as cell viability after 72 hrs by CellTitre-glo luminescence assay; format: cell-based; conditions: huh-7, 72 h

Row | Compound | Activity
14 | CNC(=O)c1c(-c2ccc(F)cc2)oc2cc(N(CC3CCOB(O)C3)S(C)(=O)=O)c(C3CC3)cc12 (racemic) | Non-toxic
15 | CNC(=O)c1c(-c2ccc(F)cc2)oc2cc(N(CC3CCB(O)O3)S(C)(=O)=O)c(C3CC3)cc12 (racemic) | Non-toxic
16 | CNC(=O)c1c(-c2ccc(F)cc2)oc2cc(N(CC3CCB(O)OC3)S(C)(=O)=O)c(C3CC3)cc12 (racemic) | Non-toxic

tested on: Hepatitis C virus; assay: Antiviral activity against wild type Hepatitis C virus genotype 1b harboring C316N mutant infected in human HuH7 cells assessed as inhibition of viral replication after 48 hrs by luciferase reporter gene assay; format: functional, organism-based, Hepacivirus hominis; conditions: Huh-7, 48 h

Row | Compound | EC50 [nM]
17 | CNC(=O)c1c(-c2ccc(F)cc2)oc2cc(N(Cc3ccc(P(=O)(O)O)cc3)S(C)(=O)=O)c(C3CC3)cc12 | > 5000
18 | CNC(=O)c1c(-c2ccc(F)cc2)oc2cc(N(CC3CCOB(O)C3)S(C)(=O)=O)c(C3CC3)cc12 (racemic) | 38
19 | CNC(=O)c1c(-c2ccc(F)cc2)oc2cc(N(C[C@@H]3COB(O)C3)S(C)(=O)=O)c(C3CC3)cc12 | 13
20 | CNC(=O)c1c(-c2ccc(F)cc2)oc2cc(N(CCC3OB(O)c4ccccc43)S(C)(=O)=O)c(C3CC3)cc12 (racemic) | 12
21 | CNC(=O)c1c(-c2ccc(F)cc2)oc2cc(N(CC3CCB(O)O3)S(C)(=O)=O)c(C3CC3)cc12 (racemic) | 52
22 | CNC(=O)c1c(-c2ccc(F)cc2)oc2cc(N(CC3CCB(O)OC3)S(C)(=O)=O)c(C3CC3)cc12 (racemic) | 56

tested on: not listed separately; assay: Stability of the compound; format: physicochemical; conditions: not given

Row | Compound | Stability
23 | CNC(=O)c1c(-c2ccc(F)cc2)oc2cc(N(CC3CCOB(O)C3)S(C)(=O)=O)c(C3CC3)cc12 (racemic) | Stable
24 | CNC(=O)c1c(-c2ccc(F)cc2)oc2cc(N(CC3CCB(O)O3)S(C)(=O)=O)c(C3CC3)cc12 (racemic) | Stable
25 | CNC(=O)c1c(-c2ccc(F)cc2)oc2cc(N(CC3CCB(O)OC3)S(C)(=O)=O)c(C3CC3)cc12 (racemic) | Stable

tested on: Hepatitis C virus; assay: Antiviral activity against wild type Hepatitis C virus genotype 1b harboring C316Y mutant infected in human HuH7 cells assessed as inhibition of viral replication after 72 hrs by Bright-glo luciferase reporter gene assay; format: functional, organism-based, Hepacivirus hominis; conditions: Huh-7, 72 h

Row | Compound | EC50 [nM]
26 | CNC(=O)c1c(-c2ccc(F)cc2)oc2cc(N(C[C@@H]3COB(O)C3)S(C)(=O)=O)c(C3CC3)cc12 | 11

tested on: Hepatitis C virus; assay: Antiviral activity against wild type Hepatitis C virus genotype 1a harboring C316Y mutant infected in human HuH7 cells assessed as inhibition of viral replication after 48 hrs by luciferase reporter gene assay; format: functional, organism-based, Hepacivirus hominis; conditions: subtype 1a, Huh-7, 48 h

Row | Compound | EC50 [nM]
27 | CNC(=O)c1c(-c2ccc(F)cc2)oc2cc(N(C[C@@H]3COB(O)C3)S(C)(=O)=O)c(C3CC3)cc12 | 830
28 | CNC(=O)c1c(-c2ccc(F)cc2)oc2cc(N(CCC3OB(O)c4ccccc43)S(C)(=O)=O)c(C3CC3)cc12 (racemic) | 790

tested on: Hepatitis C virus; assay: Antiviral activity against wild type Hepatitis C virus genotype 1b harboring C316F mutant infected in human HuH7 cells assessed as inhibition of viral replication after 72 hrs by Bright-glo luciferase reporter gene assay; format: functional, organism-based, Hepacivirus hominis; conditions: Huh-7, 72 h

Row | Compound | EC50 [nM]
29 | CNC(=O)c1c(-c2ccc(F)cc2)oc2cc(N(C[C@@H]3COB(O)C3)S(C)(=O)=O)c(C3CC3)cc12 | 37

tested on: Hepatitis C virus; assay: Antiviral activity against wild type Hepatitis C virus genotype 1b infected in human HuH7 cells assessed as inhibition of viral replication after 48 hrs by luciferase reporter gene assay; format: functional, organism-based, Hepacivirus hominis; conditions: Huh-7, 48 h; summary of the method: as §1

Row | Compound | EC50 [nM]
30 | CNC(=O)c1c(-c2ccc(F)cc2)oc2cc(N(Cc3ccc(P(=O)(O)O)cc3)S(C)(=O)=O)c(C3CC3)cc12 | 760
31 | CNC(=O)c1c(-c2ccc(F)cc2)oc2cc(N(CC3CCOB(O)C3)S(C)(=O)=O)c(C3CC3)cc12 (racemic) | 3.7
32 | CNC(=O)c1c(-c2ccc(F)cc2)oc2cc(N(C[C@@H]3COB(O)C3)S(C)(=O)=O)c(C3CC3)cc12 | 4.6
33 | CNC(=O)c1c(-c2ccc(F)cc2)oc2cc(N(CCC3OB(O)c4ccccc43)S(C)(=O)=O)c(C3CC3)cc12 (racemic) | 3.5
34 | CNC(=O)c1c(-c2ccc(F)cc2)oc2cc(N(CC3CCB(O)O3)S(C)(=O)=O)c(C3CC3)cc12 (racemic) | 6.5
35 | CNC(=O)c1c(-c2ccc(F)cc2)oc2cc(N(CC3CCB(O)OC3)S(C)(=O)=O)c(C3CC3)cc12 (racemic) | 6.4

tested on: not listed separately; assay: Clearance in Sprague-Dawley rat at 1 mg/kg, iv and 5 mg/kg, po; format: ADME, organism-based; conditions: in vivo

Row | Compound | clearance [mL/min/kg]
36 | CNC(=O)c1c(-c2ccc(F)cc2)oc2cc(N(C[C@@H]3COB(O)C3)S(C)(=O)=O)c(C3CC3)cc12 | 6.6
